From ChEMBL document CHEMBL1125114, “Cardiotonic agents. 6. Histamine analogues as potential cardiovascular selective H2 agonists” (J Med Chem, 1990)
Where “and” joins values, the source holds several entries; their conditions need not be identical. Equal entries are not always repeated.

How the values were obtained:
[1] = Concentration which gives 20% increase in the force contraction in ferret papillary muscle; assay type: functional, Mustela putorius furo, Muscle tissue
In short: (§1)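 Isolated ferret papillary muscle, force of contraction recorded over a dose-response range. C20 = concentration giving a 20% increase in contractile force. Single experiments reported individually; with three or more runs, mean and range given.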

[2] = species: Mustela putorius furo; test: In vitro inotropy blocking studies in ferret papillary muscle in the presence of 10 uM cimetidine; NB-Not Blocked; assay type: functional, tissue-based; conditions: Muscle tissue
In short: (§2)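 Ferret papillary muscle dose-response repeated in the presence of antagonist (cimetidine). A rise of at least 1 order of magnitude in the measured C20 was scored as a blocked inotropic response.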

[3] = species: Mustela putorius furo; test: In vitro inotropy blocking studies in ferret papillary muscle in the presence of 100 uM nadolol; B-Blocked; assay type: functional, tissue-based; conditions: Muscle tissue
In short: (§3)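 Ferret papillary muscle dose-response repeated in the presence of 100 μM nadolol. A rise of at least 1 order of magnitude in the measured C20 was scored as a blocked inotropic response.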

[4] = species: Mustela putorius furo; test: (§4) In vitro inotropy blocking studies in ferret papillary muscle in the presence of 10 uM cimetidine; B-Blocked; assay type: functional, tissue-based; conditions: Muscle tissue
[5] = system: Cavia porcellus; test: In vivo percent change in mean arterial pressure in guinea pig was determined at a dose of 7.5 mg/kg/h; assay type: functional, Artery
[6] = species: Mustela putorius furo; test: (§5) In vitro inotropy blocking studies in ferret papillary muscle in the presence of 100 uM nadolol; NB-Not Blocked; assay type: functional, tissue-based; conditions: Muscle tissue
In short: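 Ferret papillary muscle inotropic dose-response curves repeated in the presence of each antagonist (nadolol at 100 μM). A rise in C20 of at least one order of magnitude was scored as a blocked response.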

[7] = system: Cavia porcellus; test: In vivo percent change in heart rate in guinea pig was determined at a dose of 7.5 mg/kg/h; assay type: functional
[8] = system: Cavia porcellus; test: In vivo percent change in total acid secretion in guinea pig was determined at a dose of 7.5 mg/kg/h; assay type: functional
[9] = species: Cavia porcellus; test: Chronotropic effect of histamine at 5 ug/mL in guinea pig atrium; NR-Not reached; assay type: functional, Cardiac atrium
[10] = dP/dt value of the compound; assay type: functional; parameters: unit not given here
[11] = species: Cavia porcellus; test: Contractile response of histamine at 0.5 ug/mL in guinea pig ileum; assay type: functional; conditions: Cavia porcellus, Ileum; read-out: EC50
In short: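 Isolated guinea pig ileum, H1 activity. Value is the concentration giving 50% of the contractile response of histamine at 0.5 μg/mL, taken from dose-response curves. Reported as mean ± SEM of three separate dose-response determinations. Response sensitivity checked with mepyramine.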

[12] = system: Rattus norvegicus; test: In vivo effect on gastric acid secretion in rat was determined after subcutaneous administration; assay type: functional; conditions: Stomach, sc
In short: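 Rats, subcutaneous dosing, gastric acid secretion measured by the method of Hagiwara and co-workers. ED50 = dose giving a 50% increase in acid secretion over control. Mean ± SEM of three separate dose-response determinations.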

[13] = system: Cavia porcellus; test: In vivo percent change in airway overflow in guinea pig was determined at a dose of 7.5 mg/kg/h; assay type: functional
[14] = system: Cavia porcellus; test: In vivo percent change total acid secretion in guinea pig was determined at a dose of 75 mg/kg/h; assay type: functional
In short: (§6)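 Pentobarbital-anesthetized guinea pigs with stomach ligated to contain gastric fluid. After 30 min stabilization, blood pressure, heart rate, LVEDP and LV dP/dtmax were recorded at 1-min intervals. Compound given by iv infusion for 60 min, then monitored 10 min more. Gastric contents were titrated against 0.1 N NaOH. Value is the average maximum % change from control in the 10 min after infusion, mean ± SEM.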

[15] = species: Cavia porcellus; test: Chronotropic effect of histamine at 5 ug/mL in guinea pig atrium; assay type: functional, Cardiac atrium; conditions: Cavia porcellus, Cardiac atrium; read-out: EC50
In short: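 Spontaneously beating guinea pig right atria. Value is the concentration giving 50% of the chronotropic effect of histamine at 5 μg/mL, taken from dose-response curves. Reported as mean ± SEM of three separate dose-response determinations. Response sensitivity checked with cimetidine.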

[16] = species: Mustela putorius furo; test: as §5; assay type: functional, tissue-based; conditions: Muscle tissue; in short: as §3; remark: listed apart in the source
[17] = species: Mustela putorius furo; test: as §4; assay type: functional, tissue-based; conditions: Muscle tissue; in short: as §2; remark: listed apart in the source
[18] = system: Cavia porcellus; test: In vivo percent change airway overflow in guinea pig was determined at a dose of 75 mg/kg/h; assay type: functional
[19] = dp/dt value of the compound; assay type: functional; in short: as §6
[20] = system: Cavia porcellus; test: In vivo percent change in mean arterial pressure in guinea pig was determined at a dose of 75 mg/kg/h; assay type: functional, Artery; in short: as §6
[21] = system: Cavia porcellus; test: In vivo percent change in heart rate in guinea pig was determined at a dose of 75 mg/kg/h; assay type: functional; in short: as §6
[22] = Concentration of compound which gives 20% increase in the force contraction in ferret papillary muscle.; assay type: functional, Mustela putorius furo, Muscle tissue
In short: (§7)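 Ferret papillary muscle force of contraction. C20 is the concentration giving a 20% increase in force. Values come from individual experiments; where three or more runs were done, the mean and range are given. NR means not reached.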

[23] = species: Mustela putorius furo; test: In vitro inotropy blocking studies in ferret papillary muscle in the presence of 100 uM nadolol; Blocked; assay type: functional, tissue-based; conditions: Muscle tissue; in short: as §3
[24] = species: Mustela putorius furo; test: Concentration of compound which gives 20% increase in the force contraction in ferret papillary muscle; NR-Not reached; assay type: functional, tissue-based; conditions: Muscle tissue; in short: as §1
[25] = species: Mustela putorius furo; test: Concentration of compound which gives 20% increase in the force contraction in ferret papillary muscle;NR- Not reached; assay type: functional, tissue-based; conditions: Muscle tissue; in short: as §7

Question: For `Cc1[nH]cnc1CCNCCNC(=O)c1ccccc1`, which C20 [1] is on record?
Answer: 27 uM l-1

Question: With `CC(CCc1ccc(O)cc1)NCCc1c[nH]cn1` (centres undefined) as the compound, how does the C20 [1] read?
Answer: 2 uM l-1 and 5 uM l-1

Question: And the Activity [2]?
Answer: Not blocked

Question: What about the Activity [3] of the same compound?
Answer: Blocked

Question: For `CCCCCCC(=O)NCCc1c[nH]cn1`, which C20 [1] is on record?
Answer: 7.3 uM l-1

Question: And the Activity [4]?
Answer: Blocked

Question: What about the Change [5] of the same compound?
Answer: 33%

Question: What about the Activity [6] of the same compound?
Answer: Not blocked

Question: And the Change [7]?
Answer: 41%

Question: What about the Change [8] of the same compound?
Answer: 160%

Question: What about the EC50 [9] of the same compound?
Answer: Not reached

Question: What about the dP/dt [10] of the same compound?
Answer: 146

Question: And the EC50 [11]?
Answer: 50.6 µM

Question: What about the ED50 [12] of the same compound?
Answer: 5.9 mg/kg

Question: And the Change [13]?
Answer: 197%

Question: For `Cc1[nH]cnc1CCNCCNC(=O)c1ccc(NS(C)(=O)=O)cc1`, which C20 [1] is on record?
Answer: 20 uM l-1 and 40 uM l-1

Question: What does the source list for `CCCCCCCNCCc1c[nH]cn1`?
Answer: Change [14]: 220%; EC50 [15]: 71 µM; Activity [16]: Not blocked; Activity [17]: Blocked; Change [18]: 150%; dP/dt [19]: 155; Change [20]: 15%; EC50 [11]: 7.88 µM; ED50 [12]: 10.7 mg/kg; Change [21]: 14%; C20 [22]: 1 uM l-1

Question: Which C20 [1] does the source give for `CC(=O)NCCNCCc1c[nH]cn1` here?
Answer: 46 uM l-1 and 85 uM l-1

Question: With `C(=C\c1ccccc1)/CCNCCc1c[nH]cn1` as the compound, how does the C20 [1] read?
Answer: 14 uM l-1 and 21 uM l-1

Question: What about the Activity [23] of the same compound?
Answer: Blocked

Question: For `Cc1[nH]cnc1CCNCCN`, which C20 [24] is on record?
Answer: Not reached

Question: For `COc1ccc(CCNCCc2c[nH]cn2)cc1OC`, which Activity [4] is on record?
Answer: Blocked

Question: What about the Activity [3] of the same compound?
Answer: Blocked

Question: Which C20 [1] does the source give for `c1ccc2c3c(ccc2c1)C(NCCc1c[nH]cn1)CCC3` (centres undefined) here?
Answer: >10 uM l-1

Question: For `CCCN(CCc1c[nH]cn1)C(C)CCc1ccc(O)cc1` (centres undefined), which C20 [1] is on record?
Answer: 4.9 uM l-1

Question: And the Activity [4]?
Answer: Blocked

Question: What about the Activity [3] of the same compound?
Answer: Blocked

Question: With `Cc1[nH]cnc1CCNCCNC(=O)N1CCOCC1` as the compound, how does the C20 [1] read?
Answer: >90 uM l-1

Question: With `NC(C/C=C/c1ccccc1)CCc1c[nH]cn1` (centres undefined) as the compound, how does the C20 [25] read?
Answer: Not reached
